Common to all, as to format: functional
The test system of one assay is Bacillus subtilis. In words: Antimicrobial activity against Bacillus subtilis DSM 1088 incubated for 24 hrs by disk diffusion method. Put shortly:
(§1)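 CLSI disk diffusion on nutrient agar, 4 mm deep, spread with 200 μL inoculum. 6.0 mm paper disks carry 40 μL of sample in HPLC-grade MeOH (0.1 to 10 μg/mL), air-dried. Plates are held 2 h at 4 °C, then incubated 24 h at 37 °C. Controls are streptomycin and gentamicin plus a solvent disk. MIC is derived per CLSI, triplicate.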

For a further assay, the system named is Escherichia coli. Put plainly: Antimicrobial activity against Escherichia coli DSM 1116 incubated for 24 hrs by disk diffusion method. In a few lines:
as §1
(A growth-free zone around the sample is the usual read-out of agar diffusion tests.)

The subject of the next assay is Aspergillus aculeatus. Put plainly: Antimicrobial activity against Aspergillus aculeatus incubated for 48 hrs by disk diffusion method. In a few lines:
(§2)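 Disk diffusion on potato dextrose agar, 4 mm deep. Mycelia are macerated in a sterile mortar to a homogeneous inoculum and 200 μL is spread. 6.0 mm disks carry 40 μL of sample, air-dried. Plates are held 2 h at 4 °C, then incubated 48 h at 28 °C. Solvent-disk, organism and sterility controls are included. Triplicate.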

Another assay deals with Acinetobacter sp. Put plainly: Antimicrobial activity against Acinetobacter sp. BD4 DSM 586 incubated for 24 hrs by disk diffusion method. Put shortly:
as §1

For the next assay, the system named is Staphylococcus aureus. Put plainly: Antimicrobial activity against Staphylococcus aureus subsp. aureus DSM 799 incubated for 24 hrs by disk diffusion method. Put shortly: as §1
In another assay the test system is Colletotrichum circinans. In words: Antimicrobial activity against Colletotrichum circinans incubated for 48 hrs by disk diffusion method. In a few lines: as §2

In brackets after ≈: the same amount, converted by molar mass. Activity calls are given as the source filed them. No cut-off for these calls is given here. Where only a bound is given, the exact number is not on record here.

In general, MIC refers to the lowest concentration found to suppress growth. Consider `C[C@]1(C(=O)O)[C@@H]2C=C(C(=O)O)CC[C@@H]21`, for which the MIC against Bacillus subtilis (DSM 1088, 24 h) is more than 10 µg/mL; with Escherichia coli (DSM 1116, 24 h), 10 µg/mL (≈ 51 µM); with Acinetobacter sp. (BD4 DSM 586, 24 h) it was 5 µg/mL (≈ 25.5 µM); in the assay with Staphylococcus aureus (DSM 799, 24 h), more than 10 µg/mL. In addition, the MIC entry with Aspergillus aculeatus and with Colletotrichum circinans was “inactive” in each case.
With `CC[C@@H](C)[C@H]1C=C[C@H]2[C@H](O)[C@H](O)C[C@@H](C)[C@@H]2[C@@]1(C)C(=O)/C=C/OC`, the MIC is more than 10 µg/mL against Bacillus subtilis (DSM 1088, 24 h); 5 µg/mL (≈ 14.9 µM) in the assay with Escherichia coli (DSM 1116, 24 h); more than 10 µg/mL with Acinetobacter sp. (BD4 DSM 586, 24 h); 1 µg/mL (≈ 2.97 µM) with Staphylococcus aureus (DSM 799, 24 h). Also, the MIC result in the assay on Aspergillus aculeatus and in the assay on Colletotrichum circinans was “inactive” each time.
With `C=C(C(=O)O)[C@H](CCCC)C(=O)O`, the MIC in the assay on Bacillus subtilis (DSM 1088, 24 h) was more than 10 µg/mL; against Escherichia coli (DSM 1116, 24 h), 10 µg/mL (≈ 53.7 µM); in the assay with Acinetobacter sp. (BD4 DSM 586, 24 h) it was 1 µg/mL (≈ 5.37 µM); against Staphylococcus aureus (DSM 799, 24 h), 10 µg/mL (≈ 53.7 µM). Besides, the MIC result in the assay with Aspergillus aculeatus and in the assay with Colletotrichum circinans was “inactive” each time.
In the case of `COC1=C(C2=C(OC)C(=O)c3cc4c(c(O)c3C2=O)C(=O)O[C@H](C)C4)C(=O)c2c(cc3c(c2O)C(=O)O[C@H](C)C3)C1=O`, the MIC entry in the assay on Aspergillus aculeatus and in the assay with Colletotrichum circinans was “inactive” in each case.
Regarding `COc1cc(O)c2c(O)c3c(c4c2c1[C@]1(C4)C(C)=CCCC1(C)C)[C@H](O)[C@@]1(O)CC(O)=C(C(N)=O)C(=O)[C@@]1(O)C3=O`, the MIC result in the assay with Aspergillus aculeatus and in the assay on Colletotrichum circinans was “inactive” each time.
Consider `CN[C@@H]1[C@H](O[C@H]2[C@H](O[C@H]3[C@H](O)[C@@H](O)[C@H](N=C(N)N)[C@@H](O)[C@@H]3N=C(N)N)O[C@@H](C)[C@]2(O)C=O)O[C@@H](CO)[C@H](O)[C@H]1O` [STREPTOMYCIN], for which the minimum inhibitory concentration (MIC) is 5 µg/mL (≈ 8.6 µM) against Bacillus subtilis (DSM 1088, 24 h); 1 µg/mL (≈ 1.72 µM) against Escherichia coli (DSM 1116, 24 h); 10 µg/mL (≈ 17.2 µM) against Acinetobacter sp. (BD4 DSM 586, 24 h); 5 µg/mL (≈ 8.6 µM) against Staphylococcus aureus (DSM 799, 24 h).
Turning to `CC[C@@H](C)[C@H]1C=C[C@H]2[C@H](O)[C@H](O)C[C@@H](C)[C@@H]2[C@@]1(C)C(=O)/C=C\O`, the MIC in the assay with Bacillus subtilis (DSM 1088, 24 h) is more than 10 µg/mL; with Escherichia coli (DSM 1116, 24 h) it was 5 µg/mL (≈ 15.5 µM); against Acinetobacter sp. (BD4 DSM 586, 24 h), 10 µg/mL (≈ 31 µM); against Staphylococcus aureus (DSM 799, 24 h) it was more than 10 µg/mL. The MIC result with Aspergillus aculeatus and with Colletotrichum circinans was “inactive” in each case.
As to `C=C(C(=O)O)[C@H](CCCCCC)C(=O)O`, the minimal inhibitory concentration (MIC) was more than 10 µg/mL against Bacillus subtilis (DSM 1088, 24 h); 10 µg/mL (≈ 46.7 µM) in the assay on Escherichia coli (DSM 1116, 24 h); 1 µg/mL (≈ 4.67 µM) in the assay with Acinetobacter sp. (BD4 DSM 586, 24 h); 10 µg/mL (≈ 46.7 µM) with Staphylococcus aureus (DSM 799, 24 h). Also, the MIC result with Aspergillus aculeatus and in the assay with Colletotrichum circinans was “inactive” throughout.
For the compound `CC(C)=CCC[C@]1(C)[C@@H]2[C@H]1C=C(C(=O)O)C[C@@H]2O`, the minimum inhibitory concentration (MIC) with Bacillus subtilis (DSM 1088, 24 h) is more than 10 µg/mL; in the assay with Escherichia coli (DSM 1116, 24 h), 5 µg/mL (≈ 20 µM); against Acinetobacter sp. (BD4 DSM 586, 24 h), 5 µg/mL (≈ 20 µM); in the assay with Staphylococcus aureus (DSM 799, 24 h), more than 10 µg/mL. In addition, the MIC entry in the assay on Aspergillus aculeatus and in the assay with Colletotrichum circinans was “inactive” throughout.
With GENTAMICIN, the minimal inhibitory concentration (MIC) against Bacillus subtilis worked out at 1 µg/mL; against Escherichia coli, 1 µg/mL; against Acinetobacter sp., 5 µg/mL; in the assay with Staphylococcus aureus it was 1 µg/mL.

For the origin of these results see ChEMBL document CHEMBL3352250, “Antibacterial secondary metabolites from an endophytic fungus, Eupenicillium sp. LG41” (2014).
